Test results taken from ChEMBL document CHEMBL4152279, “Synthesis, cytotoxic evaluation and target identification of thieno[2,3-d]pyrimidine derivatives with a dithiocarbamate side chain at C2 position” (Eur J Med Chem, 2018).

Legend:
A549 [1] = assay: Cell cycle arrest in human A549 cells assessed as accumulation at G0/G1 phase at 0.1 uM after 24 hrs by propidium iodide staining based flow cytometry (reference value: 46.39 +/- 1.75%); type: functional
A549 [2] = assay: Cell cycle arrest in human A549 cells assessed as accumulation at G2/M phase at 0.1 uM after 24 hrs by propidium iodide staining based flow cytometry (reference value: 20.95 +/- 0.8%); type: functional
A549 [3] = assay: Antiproliferative activity against human A549 cells after 72 hrs by MTS assay; type: functional, cell-based; details: A549, 72 h
How it was run: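 MTS read-out (CellTiter 96 AQueous One) of proliferation in A549 or HCT-116 cells grown in DMEM with 10% FBS at 37 °C, 5% CO2. Taxol-resistant A549 cells were exposed for 72 h. Compounds were screened at 30 μM versus vehicle, with ≥50% inhibition counted active. Actives were then tested over a concentration range for IC50. Triplicate wells, three independent experiments, mean ± SD.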

A549 [4] = assay: Cell cycle arrest in human A549 cells assessed as accumulation at S phase at 0.1 uM after 24 hrs by propidium iodide staining based flow cytometry (reference value: 32.37 +/- 1.23%); type: functional

- IC50 (A549 [3]): > 30 µM
Structure (SMILES): CC(=O)O[C@H]1C(=O)[C@@]2(C)[C@H]([C@H](OC(=O)c3ccccc3)[C@]3(O)C[C@H](OC(=O)[C@H](O)[C@@H](NC(=O)c4ccccc4)c4ccccc4)C(C)=C1C3(C)C)[C@]1(OC(C)=O)CO[C@@H]1C[C@@H]2O [PACLITAXEL]
- Activity (A549 [1]): 5.86%
- Activity (A549 [2]): 74.17%
- Activity (A549 [4]): 24.56%
